We go through two compounds from publication PMC12343878 (Communications Biology, 2025).

Square brackets hold non-standard residues; d marks the D form. Peptide text beside a SMILES is read from it. * marks the point of attachment. X1 = CCCCCCCCCCCCCCCC(=O)OC[C@H](COP(=O)(O)OCCNC(=O)CCCc1ccc(N2C(=O)CC(*)C2=O)cc1)OC(=O)CCCCCCCCCCCCCCC; pS = N[C@@H](COP(=O)(O)O)C(=O)O

Data set [1] deals with TGN38 lipo-peptide (Yxxφ-containing peptide derived from the cytoplasmic tail of TGN38, lipid-conjugated). The data set can be described thus: specular neutron reflectometry.
Data set [2] addresses CD4 lipo-peptide (di-leucine peptide derived from the phosphorylated cytoplasmic tail of CD4, lipid-conjugated). The data set can be described thus: specular neutron reflectometry.
The target of data set [3] is TGN38 lipo-peptide (Yxxφ-containing peptide derived from the cytoplasmic tail of TGN38, lipid-conjugated). As to the kind of experiment: Langmuir trough surface-pressure tensiometry.
Data set [4] deals with CD4 lipo-peptide (di-leucine peptide derived from the phosphorylated cytoplasmic tail of CD4, lipid-conjugated). The data set can be described thus: Langmuir trough surface-pressure tensiometry.
Data set [5] concerns the target T1, AP2 (UniProt P18484+P62743+P63010+P84092). The data set can be described thus: High-resolution SNR rigid-body modeling of membrane-bound AP2. The class given is binding. The method in brief:
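Measured on the FIGARO time-of-flight reflectometer at 0.6° and 3.7°, 7% dλ/λ, Qz 0.007–0.25 Å−1, in 100% and 8.1% D2O contrasts. Trough monolayers at 25 ± 1 mN/m were measured before and after AP2 injection into the subphase (final 10 nM). SLD profiles were calculated from energy-minimised open, open+ and closed AP2 models (PDB […], 6qh6, 2vgl) to fit orientation and position. Fractional coverage is given as mean ± SD, n = 256.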

Data set [6] concerns the target T1, AP2. The data set can be described thus: Equilibrium tensiometry binding analysis.
The target of data set [7] is T1, AP2. The data set can be described thus: Fluid-phase tapping-mode AFM of transferred monolayers. Particulars: CD4-presenting monolayers. In short, it runs like this:
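Monolayers were transferred from a Langmuir trough onto glass coverslips by Langmuir–Schaeffer and imaged by fluid-phase tapping-mode AFM. Scans were 5 μm at 256×256 pixels and 1 Hz. A droplet of HKM buffer containing recombinant AP2 was spread and imaged before evaporation. Thickness profiles (n = 10) were Gaussian-fitted to give mean ± SD.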

A short description of data set [8]: SNR of Langmuir lipid monolayers before AP2. It is filed as physicochemical. The following applies: Π0 = 25 ± 0.5 mN/m.
Data set [9] addresses T1, AP2. As to the kind of experiment: SNR low-resolution slab model of membrane-bound AP2 on Langmuir monolayers. The class given is binding. The following applies: AP2 10 nM. The method in brief:
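Langmuir-trough monolayers held at 25 ± 1 mN/m were measured on the FIGARO reflectometer, then AP2 was injected beneath them to a final bulk concentration of 10 nM. Settings were two incidence angles (0.6°, 3.7°), 7% wavelength resolution and Qz 0.007–0.25 Å−1, with 100% D2O and 8.1% D2O contrasts. The bound protein was fitted as a slab of constant SLD. Fit errors were ±1σ, checked against triplicate measurements.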

A short description of data set [10]: Surface pressure - area isotherms of PM model membranes. The class given is physicochemical. The following applies: T = 21 ± 0.5 °C.

Sequence of AP2 (recombinant adaptor protein complex 2, hetero-tetramer) (P18484 whole entry): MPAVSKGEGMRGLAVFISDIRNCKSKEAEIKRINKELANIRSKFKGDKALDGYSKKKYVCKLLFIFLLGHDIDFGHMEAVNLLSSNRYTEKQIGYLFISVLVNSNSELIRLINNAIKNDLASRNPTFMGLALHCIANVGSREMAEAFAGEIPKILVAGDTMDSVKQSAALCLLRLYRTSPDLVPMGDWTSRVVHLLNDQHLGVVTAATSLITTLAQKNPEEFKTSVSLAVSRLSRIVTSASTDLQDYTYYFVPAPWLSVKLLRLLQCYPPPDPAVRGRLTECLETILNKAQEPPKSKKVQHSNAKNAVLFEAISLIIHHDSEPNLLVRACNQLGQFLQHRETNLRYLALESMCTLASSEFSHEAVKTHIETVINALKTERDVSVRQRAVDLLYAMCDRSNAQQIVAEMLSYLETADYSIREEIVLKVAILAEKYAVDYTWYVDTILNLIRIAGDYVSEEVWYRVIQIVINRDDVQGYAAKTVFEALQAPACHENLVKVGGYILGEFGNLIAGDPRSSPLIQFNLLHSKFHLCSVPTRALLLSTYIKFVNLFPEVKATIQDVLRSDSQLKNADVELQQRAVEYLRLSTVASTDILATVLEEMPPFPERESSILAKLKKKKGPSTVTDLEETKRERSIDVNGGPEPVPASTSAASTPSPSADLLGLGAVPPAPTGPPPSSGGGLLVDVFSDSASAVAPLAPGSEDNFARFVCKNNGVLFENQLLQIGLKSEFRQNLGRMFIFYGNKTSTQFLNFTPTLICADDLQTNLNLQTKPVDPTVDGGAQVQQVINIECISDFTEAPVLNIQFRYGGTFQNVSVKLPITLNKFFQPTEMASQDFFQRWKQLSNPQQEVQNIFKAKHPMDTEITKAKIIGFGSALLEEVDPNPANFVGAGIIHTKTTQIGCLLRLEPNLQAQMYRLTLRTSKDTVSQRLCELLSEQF
Sequence of AP2 (recombinant adaptor protein complex 2, hetero-tetramer) (P63010 whole entry): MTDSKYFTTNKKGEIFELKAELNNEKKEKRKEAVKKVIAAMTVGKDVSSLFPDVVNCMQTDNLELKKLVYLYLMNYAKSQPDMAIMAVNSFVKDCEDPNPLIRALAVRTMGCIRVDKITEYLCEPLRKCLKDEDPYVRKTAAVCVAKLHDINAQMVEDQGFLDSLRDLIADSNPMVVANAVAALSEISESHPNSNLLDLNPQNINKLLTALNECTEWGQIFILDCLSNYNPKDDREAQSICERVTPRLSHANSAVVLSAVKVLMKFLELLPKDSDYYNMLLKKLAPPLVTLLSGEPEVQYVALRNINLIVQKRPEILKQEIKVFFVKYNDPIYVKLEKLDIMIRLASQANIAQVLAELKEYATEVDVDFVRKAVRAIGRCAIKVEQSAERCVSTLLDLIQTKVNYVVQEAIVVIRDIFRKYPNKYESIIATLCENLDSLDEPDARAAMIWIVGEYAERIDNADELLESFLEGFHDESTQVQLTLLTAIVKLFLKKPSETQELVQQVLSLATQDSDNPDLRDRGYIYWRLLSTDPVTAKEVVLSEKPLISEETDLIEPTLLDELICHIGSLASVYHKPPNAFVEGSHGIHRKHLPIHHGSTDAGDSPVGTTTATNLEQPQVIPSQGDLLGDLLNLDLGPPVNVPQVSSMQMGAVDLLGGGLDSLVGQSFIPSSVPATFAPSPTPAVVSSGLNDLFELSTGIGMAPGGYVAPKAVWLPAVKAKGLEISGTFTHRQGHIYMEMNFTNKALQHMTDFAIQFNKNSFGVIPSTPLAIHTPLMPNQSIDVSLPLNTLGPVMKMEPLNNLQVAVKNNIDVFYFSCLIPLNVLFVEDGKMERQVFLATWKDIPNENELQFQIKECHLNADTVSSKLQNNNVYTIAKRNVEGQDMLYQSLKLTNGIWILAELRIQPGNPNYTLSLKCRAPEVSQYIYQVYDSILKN
Sequence of AP2 (recombinant adaptor protein complex 2, hetero-tetramer) (P84092 whole entry): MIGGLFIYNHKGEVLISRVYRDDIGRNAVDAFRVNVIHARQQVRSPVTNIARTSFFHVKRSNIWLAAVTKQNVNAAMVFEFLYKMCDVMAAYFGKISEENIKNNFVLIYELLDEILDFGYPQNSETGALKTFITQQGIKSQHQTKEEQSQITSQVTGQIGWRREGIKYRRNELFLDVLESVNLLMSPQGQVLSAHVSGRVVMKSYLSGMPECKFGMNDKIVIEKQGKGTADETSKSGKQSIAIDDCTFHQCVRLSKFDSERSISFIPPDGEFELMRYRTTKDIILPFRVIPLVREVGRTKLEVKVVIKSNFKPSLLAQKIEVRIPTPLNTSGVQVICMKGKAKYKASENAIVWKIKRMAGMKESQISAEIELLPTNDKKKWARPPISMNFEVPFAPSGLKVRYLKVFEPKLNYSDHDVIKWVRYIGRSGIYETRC
Sequence of AP2 (recombinant adaptor protein complex 2, hetero-tetramer) (P62743 whole entry): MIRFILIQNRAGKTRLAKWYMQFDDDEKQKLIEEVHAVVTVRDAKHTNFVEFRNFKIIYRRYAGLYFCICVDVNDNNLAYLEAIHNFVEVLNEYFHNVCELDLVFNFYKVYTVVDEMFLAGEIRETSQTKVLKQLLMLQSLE
T1 sequence (P63010 1-591): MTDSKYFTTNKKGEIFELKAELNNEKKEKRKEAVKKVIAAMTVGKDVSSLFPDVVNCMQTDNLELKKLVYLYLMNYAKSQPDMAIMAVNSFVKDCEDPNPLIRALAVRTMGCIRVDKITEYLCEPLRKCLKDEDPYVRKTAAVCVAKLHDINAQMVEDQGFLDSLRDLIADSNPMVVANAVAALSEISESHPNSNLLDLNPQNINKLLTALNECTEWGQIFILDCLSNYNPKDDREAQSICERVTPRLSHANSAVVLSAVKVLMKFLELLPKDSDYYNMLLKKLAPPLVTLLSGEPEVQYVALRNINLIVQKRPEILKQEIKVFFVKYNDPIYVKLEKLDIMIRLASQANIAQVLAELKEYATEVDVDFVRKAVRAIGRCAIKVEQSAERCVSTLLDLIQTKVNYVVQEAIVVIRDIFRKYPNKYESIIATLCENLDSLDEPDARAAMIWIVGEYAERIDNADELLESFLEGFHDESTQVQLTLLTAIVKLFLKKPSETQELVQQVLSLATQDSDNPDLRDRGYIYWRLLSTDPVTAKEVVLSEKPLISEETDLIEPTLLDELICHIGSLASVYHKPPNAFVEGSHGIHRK
T1 sequence (P84092 whole entry): as the sequence (P84092 whole entry) above
T1 sequence (P18484 1-621): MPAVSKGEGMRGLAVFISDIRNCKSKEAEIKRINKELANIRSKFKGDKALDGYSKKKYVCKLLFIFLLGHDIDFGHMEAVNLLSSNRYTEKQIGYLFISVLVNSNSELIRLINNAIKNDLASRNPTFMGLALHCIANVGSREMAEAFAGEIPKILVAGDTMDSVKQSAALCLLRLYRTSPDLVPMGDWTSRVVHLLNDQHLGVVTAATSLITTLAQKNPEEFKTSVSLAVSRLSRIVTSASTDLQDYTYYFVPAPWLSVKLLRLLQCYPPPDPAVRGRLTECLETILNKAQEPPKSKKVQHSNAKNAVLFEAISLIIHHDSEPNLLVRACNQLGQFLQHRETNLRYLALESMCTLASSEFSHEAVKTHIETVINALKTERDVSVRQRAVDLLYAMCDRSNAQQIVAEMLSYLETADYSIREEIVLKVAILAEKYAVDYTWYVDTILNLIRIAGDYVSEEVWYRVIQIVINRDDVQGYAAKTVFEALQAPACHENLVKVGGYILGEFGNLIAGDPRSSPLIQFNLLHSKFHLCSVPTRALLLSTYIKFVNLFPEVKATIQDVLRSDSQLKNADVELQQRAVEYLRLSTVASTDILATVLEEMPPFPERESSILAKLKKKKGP
T1 sequence (P62743 whole entry): as the sequence (P62743 whole entry) above

What is called Kd is a measure of binding affinity in units of concentration. A high value points to a looser complex. Turning to “AP2 (recombinant adaptor protein complex 2, hetero-tetramer) (from UniProt P18484 1-938; P63010 1-937; P84092 1-435; P62743 1-142)”, in [1], the surface coverage of AP2 on the monolayer (with PtdIns(4,5)P2) worked out at 51%. Besides, the surface coverage of AP2 on the monolayer (with PtdIns(4,5)P2) in data set [2] is 24%. For the same compound, in data set [3], the Kd from kinetics (monolayer with cargo and PtdIns(4,5)P2) is 0.012 µM; the overall Kd (monolayer with cargo and PtdIns(4,5)P2) was 0.015 µM; the overall Kd (monolayer with cargo and PtdIns(4,5)P2, 35 mN/m) was determined as 0.064 µM; the residence time (1/koff) on the monolayer with PtdIns(4,5)P2 was 5560 s. In addition, in data set [4], the Kd was found to be 0.075 µM; the apparent koff (combined cargo and PtdIns(4,5)P2 binding, monolayer) was found to be 0.00012 s⁻¹; the overall Kd (monolayer with cargo and PtdIns(4,5)P2, 35 mN/m) worked out at 0.093 µM; the residence time (1/koff) on the monolayer with PtdIns(4,5)P2 amounted to 8330 s.
In the case of `CCCCCCCCCCCCCCCC(=O)OC[C@H](COP(=O)(O)OCCNC(=O)CCCc1ccc(N2C(=O)CC(SC[C@H](N)C(=O)N[C@@H](Cc3c[nH]cn3)C(=O)N[C@@H](CCCNC(=N)N)C(=O)N[C@@H](CCCNC(=N)N)C(=O)N[C@@H](CCCNC(=N)N)C(=O)N[C@@H](CCC(N)=O)C(=O)N[C@@H](C)C(=O)N[C@@H](CCC(=O)O)C(=O)N[C@@H](CCCNC(=N)N)C(=O)N[C@@H](CCSC)C(=O)N[C@@H](COP(=O)(O)O)C(=O)N[C@@H](CCC(N)=O)C(=O)N[C@H](C(=O)N[C@@H](CCCCN)C(=O)N[C@@H](CCCNC(=N)N)C(=O)N[C@@H](CC(C)C)C(=O)N[C@@H](CC(C)C)C(=O)N[C@@H](CO)C(=O)N[C@@H](CCC(=O)O)C(=O)N[C@@H](CCCCN)C(=O)O)[C@@H](C)CC)C2=O)cc1)OC(=O)CCCCCCCCCCCCCCC` (stereo partly drawn) [CD4] (H-C(X1)HRRRQAERM[pS]QIKRLLSEK-OH; N-terminus and C-terminus assumed), the “surface coverage of AP2” value in [5] (open AP2 conformation) was found to be 24%. Further, the “distance of AP2 center-of-mass to membrane head group” value in [5] (open AP2 conformation (2xa7)) is listed as 10 ± 4 Å. Moreover, in data set [6] (AP2, Π0 = 25 mN/m, vs PtdIns(4,5)P2-only), the “change in lateral pressure ΔΠ∞ on addition of cargo” value is recorded as “further increases in lateral pressure”. For the same compound, the “AP2 concentration above which biphasic binding behavior is observed” value in [6] (cargo-presenting monolayer vs PtdIns(4,5)P2-only) was more than 10 nM. In data set [7], the “increment of bright spots' thickness after AP2” value is reported as “A similar increment was also found”. In data set [8], the “location of cargo peptides in monolayer” value was “confined to the headgroups layer”. Also, the “total thickness of membrane-bound AP2” value in data set [9] came out at 84 ± 6 Å. Further, the “effect on liquid expanded (LE) phase” value in data set [10] is “did not alter the existence of the LE phase”.
